Results taken from article PMC12461606 (RSC Chemical Biology, 2025).

How the values were obtained:
[1] = test system: Wild type A. thaliana (WT); assay: Dicamba tolerance trait test, wild type plants; assay type: in vivo, Arabidopsis thaliana; conditions: sprayed at 500 μM
In short: (§1)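 Wild-type plants or a homozygous dicamba-tolerant transgenic line (DMOc) were sprayed with test compound or the parent acid at 500 μM.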

[2] = test system: transgenic line of A. thaliana, modified with a synthetic dicamba monooxygenase from Stenotrophomonas maltophilia; assay: Dicamba tolerance trait test, dicamba-tolerant transgenic line; assay type: in vivo, Arabidopsis thaliana; conditions: sprayed at 500 μM, DMOc line
In short: as §1

[3] = HPLC determination of dicamba formation in water; assay type: physicochemical; conditions: for % Dicamba: integration of dicamba as percentage of all peaks at 220 nm
A. thaliana = assay: Herbicidal activity assay on soil-grown A. thaliana; assay type: in vivo, Arabidopsis thaliana; conditions: for pre-emergent inhibition: pre-emergence treatment; for pre-emergent inhibition / post-emergent inhibition: assessed on day 16; for post-emergent inhibition: treatments three and six days after germination
In short: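 Test compounds were applied to A. thaliana across 125 μM–2 mM, either pre-emergence or post-emergence.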

Compound: 6-O-dicamba-D-glucose [Compound 2]
- growth effect on wild-type [1]: herbicidal
- growth effect on dicamba-tolerant transgenic line [2]: no growth symptoms
- % Dicamba ([3]; 1 day): 0.1%
- % Dicamba ([3]; 7 days): 0.1%
- % Dicamba ([3]; 28 days): 0.5%
- relative stability to hydrolysis among glucose isomers 1–5 ([3]; HPLC): most stable
- relative post-emergent herbicidal efficacy among conjugates (A. thaliana; post-emergence, comparison between carbohydrate conjugates (Fig. 5)): most active

Compound: COc1c(Cl)ccc(Cl)c1C(=O)O [Dicamba, 3,6-dichloro-2-methoxybenzoic acid]
- growth effect on wild-type [1]: herbicidal
- growth effect on dicamba-tolerant transgenic line [2]: no growth symptoms
- pre-emergent inhibition (A. thaliana; 125 μM): weak
- post-emergent inhibition (A. thaliana; 125 μM): moderate
- post-emergent inhibition (A. thaliana; 500 μM): strong
- pre-emergent inhibition (A. thaliana; 1 mM): strong
